Each structure is given as a SMILES string. Active and inactive are the calls of the source. The calls are words filed in the database; no cut-off is given here. Where only a bound is given, the exact number is not on record here.

The target in one series is Activated CDC42 kinase 1 (Homo sapiens, UniProt Q07912). In words: Inhibition of ACK1 (unknown origin) by radiometric biochemical kinase assay.
The target of a further series is CYP2C9 (Homo sapiens, UniProt P11712). In words: Inhibition of CYP2C9 (unknown origin) assessed as activity remaining at 10 uM relative to control. The conditions noted are these: read-out: Activity. The class given is ADME.
Series [1] is described as follows: Metabolic stability in dog liver microsomes assessed as compound remaining at 1 uM after 30 mins. The conditions noted are these: read-out: Stability. The series is classed as ADME, Canis lupus familiaris, microsome. Background: Liver microsomes are a subcellular fraction often used to study metabolism.
In series [2] the test system is OCI-AML-3. Briefly: Growth inhibition of human OCI-AML3 cells harboring NRAS-Q61L mutant after 72 hrs by celltiter-glo assay. The series is classed as functional. The conditions noted are these: OCI-AML-3, 72 h. For orientation: In ATP-based viability assays light output follows the ATP content of the culture.
Series [3] is described as follows: Metabolic stability in rat liver microsomes assessed as compound remaining at 1 uM after 30 mins. The class given is ADME, microsome. As to conditions: read-out: Stability.
Series [4] relates to OCI-AML-3. Briefly: Inhibition of anchorage-independent cell growth in human OCI-AML3 cells harboring NRAS Q61L mutant assessed as reduction in colony size at 0.1 to 1 uM after 14 days by iodonitrotetrazolium chloride staining-based soft agar assay. The class given is functional. Put shortly:
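OCI-AML3 cells embedded in 0.7% low-melting agar, incubated 2 weeks with compound at 0.1 or 1 µM; colony number and colony size per well measured by automated image analysis; n = 3 per condition, SD, one-way ANOVA.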

The target of series [5] is Activated CDC42 kinase 1 (Mus musculus) (UniProt O54967). Briefly: Inhibition of ACK1 in mouse BA/F3 cells harboring NRAS-G12D mutant assessed as reduction in P70S6K1 phosphorylation at Thr421/Ser424 at 1 uM after 2 hrs by Western blot analysis. The series is classed as cell-based. Put shortly: (§1)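 Ba/F3-NRAS-G12D or OCI-AML3 cells exposed 2 h to compounds (1 µM, or a dose series in OCI-AML3); phospho-p70S6K1, phospho-AKT S473, phospho-JNK and phospho-p38 assessed by western blot, actin as loading control.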

The species named for the next series is Mus musculus. In words: Inhibition of ACK1/GCK in mouse BA/F3 cells assessed as reduction in NRAS-G12D mutant-mediated cell proliferation after 72 hrs by celltiter-glo assay. The series is classed as cell-based.
Series [6] addresses T1, Mitogen-activated protein kinase kinase kinase kinase 2 (Homo sapiens) (UniProt Q12851).
T1 sequence (whole entry): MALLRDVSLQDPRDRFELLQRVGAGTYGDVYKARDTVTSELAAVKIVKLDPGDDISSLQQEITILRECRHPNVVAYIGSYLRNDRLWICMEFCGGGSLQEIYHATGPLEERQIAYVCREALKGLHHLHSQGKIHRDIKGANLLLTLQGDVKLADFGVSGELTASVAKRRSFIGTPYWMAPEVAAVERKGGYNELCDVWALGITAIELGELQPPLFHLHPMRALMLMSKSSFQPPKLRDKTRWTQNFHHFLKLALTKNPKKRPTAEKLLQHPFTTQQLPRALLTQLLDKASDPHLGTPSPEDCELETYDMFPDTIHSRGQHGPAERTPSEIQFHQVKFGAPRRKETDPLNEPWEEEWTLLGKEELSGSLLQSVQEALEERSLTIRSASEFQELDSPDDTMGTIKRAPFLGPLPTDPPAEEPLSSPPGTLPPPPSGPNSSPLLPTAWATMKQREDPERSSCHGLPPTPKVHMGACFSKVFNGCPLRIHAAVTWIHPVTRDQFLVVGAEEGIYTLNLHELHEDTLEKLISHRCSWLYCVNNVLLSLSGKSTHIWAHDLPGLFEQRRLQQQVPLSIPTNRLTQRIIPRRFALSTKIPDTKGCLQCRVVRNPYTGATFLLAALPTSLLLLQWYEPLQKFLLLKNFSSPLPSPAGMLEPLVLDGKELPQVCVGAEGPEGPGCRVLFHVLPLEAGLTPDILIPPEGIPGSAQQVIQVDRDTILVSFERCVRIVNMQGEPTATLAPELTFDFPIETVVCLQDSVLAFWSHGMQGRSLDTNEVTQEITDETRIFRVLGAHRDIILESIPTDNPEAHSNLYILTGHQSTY
In words: Inhibition of GCK in human OCI-AML3 cells harboring NRAS Q61L mutant assessed as reduction in JNK phosphorylation at T183/Y185 at 1 uM after 2 hrs by Western blot analysis. The class given is cell-based. In a few lines: as §1

The nature of series [7]: Growth inhibition of parental mouse BA/F3 cells after 72 hrs by celltiter-glo assay. The class given is cell-based, BaF3.
The target in another series is CYP2D6 (Homo sapiens, UniProt P10635). In words: Inhibition of CYP2D6 (unknown origin) assessed as activity remaining at 10 uM relative to control. As to conditions: read-out: Activity. The class given is ADME.
Series [8] addresses T1, Mitogen-activated protein kinase kinase kinase kinase 2 (Homo sapiens). Briefly: Inhibition of GCK in human OCI-AML3 cells harboring NRAS Q61L mutant assessed as reduction in p38 phosphorylation at Thr180/Tyr182 at 1 uM after 2 hrs by Western blot analysis. The series is classed as cell-based. In a few lines: as §1
On the technique in general: In western blotting, separated proteins are transferred to a membrane and probed.

The target in another series is CYP3A4 (Homo sapiens, UniProt P08684). Briefly: Inhibition of CYP3A4 (unknown origin) assessed as activity remaining at 10 uM relative to control. The series is classed as ADME. As to conditions: read-out: Activity.
The target in series [9] is T2, Mitogen-activated protein kinase kinase kinase kinase 2 (Mus musculus) (UniProt Q61161).
T2 sequence (whole entry): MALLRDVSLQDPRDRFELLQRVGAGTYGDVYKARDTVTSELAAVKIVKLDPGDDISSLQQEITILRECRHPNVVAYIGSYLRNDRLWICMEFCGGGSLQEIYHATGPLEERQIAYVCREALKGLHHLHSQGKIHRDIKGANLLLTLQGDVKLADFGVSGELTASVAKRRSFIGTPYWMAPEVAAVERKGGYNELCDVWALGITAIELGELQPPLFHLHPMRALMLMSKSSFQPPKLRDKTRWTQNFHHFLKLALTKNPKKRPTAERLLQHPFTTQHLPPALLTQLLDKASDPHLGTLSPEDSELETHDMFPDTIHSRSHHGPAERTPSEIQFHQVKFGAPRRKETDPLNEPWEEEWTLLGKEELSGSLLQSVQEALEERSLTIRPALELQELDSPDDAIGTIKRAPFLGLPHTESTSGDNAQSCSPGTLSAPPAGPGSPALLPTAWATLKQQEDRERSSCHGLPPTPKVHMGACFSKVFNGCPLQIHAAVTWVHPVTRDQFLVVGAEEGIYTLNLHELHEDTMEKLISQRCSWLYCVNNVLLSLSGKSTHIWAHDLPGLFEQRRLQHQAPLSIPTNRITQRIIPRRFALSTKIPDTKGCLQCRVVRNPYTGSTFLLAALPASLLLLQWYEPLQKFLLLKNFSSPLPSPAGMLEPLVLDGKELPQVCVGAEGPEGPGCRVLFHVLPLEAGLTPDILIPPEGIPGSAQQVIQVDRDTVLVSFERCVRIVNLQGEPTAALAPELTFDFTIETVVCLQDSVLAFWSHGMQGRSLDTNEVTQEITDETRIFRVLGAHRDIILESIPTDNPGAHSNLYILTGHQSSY
In words: Inhibition of GCK in mouse BA/F3 cells harboring NRAS-G12D mutant assessed as reduction in p38 phosphorylation at Thr180/Tyr182 at 1 uM after 2 hrs by Western blot analysis. The series is classed as cell-based. In a few lines:
as §1

Series [10] deals with OCI-AML-3. Briefly: Growth inhibition of ACK1/GCK knockdown human OCI-AML3 cells harboring NRAS-Q61L mutant at 0.2 uM after 72 hrs by celltiter-glo assay. The class given is functional, cell-based.

Sequence of CYP2C9 (P11712 whole entry): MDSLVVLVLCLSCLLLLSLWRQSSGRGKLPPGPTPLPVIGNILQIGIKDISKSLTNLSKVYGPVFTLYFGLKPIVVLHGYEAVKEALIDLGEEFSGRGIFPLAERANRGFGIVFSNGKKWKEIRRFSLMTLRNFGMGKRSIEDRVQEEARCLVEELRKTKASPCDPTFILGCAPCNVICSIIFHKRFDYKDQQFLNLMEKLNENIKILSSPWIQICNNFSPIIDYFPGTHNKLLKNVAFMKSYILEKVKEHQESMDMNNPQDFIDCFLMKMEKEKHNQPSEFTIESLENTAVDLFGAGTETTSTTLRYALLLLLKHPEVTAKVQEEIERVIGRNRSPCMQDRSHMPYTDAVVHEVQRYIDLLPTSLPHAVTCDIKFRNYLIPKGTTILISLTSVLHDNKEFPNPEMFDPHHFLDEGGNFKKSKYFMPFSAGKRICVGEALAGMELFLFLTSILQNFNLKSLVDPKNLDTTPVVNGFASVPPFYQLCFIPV
Sequence of Activated CDC42 kinase 1 (Mus musculus) (O54967 whole entry): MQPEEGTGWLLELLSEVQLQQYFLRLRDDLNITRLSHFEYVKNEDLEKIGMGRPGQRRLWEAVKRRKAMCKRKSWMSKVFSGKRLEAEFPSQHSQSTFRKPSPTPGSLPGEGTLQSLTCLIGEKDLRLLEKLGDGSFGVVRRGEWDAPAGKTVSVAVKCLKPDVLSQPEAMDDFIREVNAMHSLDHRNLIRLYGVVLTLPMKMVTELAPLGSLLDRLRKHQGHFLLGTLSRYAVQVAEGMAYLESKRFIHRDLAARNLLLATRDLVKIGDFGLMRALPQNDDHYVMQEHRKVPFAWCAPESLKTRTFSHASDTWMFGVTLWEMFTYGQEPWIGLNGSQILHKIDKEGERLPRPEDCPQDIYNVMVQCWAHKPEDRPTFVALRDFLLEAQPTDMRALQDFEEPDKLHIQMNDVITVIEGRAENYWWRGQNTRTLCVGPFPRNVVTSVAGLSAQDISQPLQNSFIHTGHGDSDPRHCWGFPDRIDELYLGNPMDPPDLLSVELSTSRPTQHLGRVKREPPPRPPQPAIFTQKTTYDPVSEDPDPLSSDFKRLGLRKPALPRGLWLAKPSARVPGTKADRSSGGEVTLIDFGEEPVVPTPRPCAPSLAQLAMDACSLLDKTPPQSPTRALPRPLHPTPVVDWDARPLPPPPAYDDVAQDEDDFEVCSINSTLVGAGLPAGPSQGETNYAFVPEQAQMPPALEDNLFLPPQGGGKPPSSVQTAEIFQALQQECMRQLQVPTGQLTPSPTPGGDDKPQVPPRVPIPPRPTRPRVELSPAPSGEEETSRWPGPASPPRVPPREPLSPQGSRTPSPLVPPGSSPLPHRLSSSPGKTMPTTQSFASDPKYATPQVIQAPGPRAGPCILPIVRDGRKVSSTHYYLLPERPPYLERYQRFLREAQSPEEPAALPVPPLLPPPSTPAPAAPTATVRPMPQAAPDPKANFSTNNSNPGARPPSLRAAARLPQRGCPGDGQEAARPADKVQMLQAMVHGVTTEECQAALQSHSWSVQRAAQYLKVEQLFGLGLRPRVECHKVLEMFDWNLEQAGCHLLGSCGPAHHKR
Sequence of Activated CDC42 kinase 1 (Q07912 whole entry): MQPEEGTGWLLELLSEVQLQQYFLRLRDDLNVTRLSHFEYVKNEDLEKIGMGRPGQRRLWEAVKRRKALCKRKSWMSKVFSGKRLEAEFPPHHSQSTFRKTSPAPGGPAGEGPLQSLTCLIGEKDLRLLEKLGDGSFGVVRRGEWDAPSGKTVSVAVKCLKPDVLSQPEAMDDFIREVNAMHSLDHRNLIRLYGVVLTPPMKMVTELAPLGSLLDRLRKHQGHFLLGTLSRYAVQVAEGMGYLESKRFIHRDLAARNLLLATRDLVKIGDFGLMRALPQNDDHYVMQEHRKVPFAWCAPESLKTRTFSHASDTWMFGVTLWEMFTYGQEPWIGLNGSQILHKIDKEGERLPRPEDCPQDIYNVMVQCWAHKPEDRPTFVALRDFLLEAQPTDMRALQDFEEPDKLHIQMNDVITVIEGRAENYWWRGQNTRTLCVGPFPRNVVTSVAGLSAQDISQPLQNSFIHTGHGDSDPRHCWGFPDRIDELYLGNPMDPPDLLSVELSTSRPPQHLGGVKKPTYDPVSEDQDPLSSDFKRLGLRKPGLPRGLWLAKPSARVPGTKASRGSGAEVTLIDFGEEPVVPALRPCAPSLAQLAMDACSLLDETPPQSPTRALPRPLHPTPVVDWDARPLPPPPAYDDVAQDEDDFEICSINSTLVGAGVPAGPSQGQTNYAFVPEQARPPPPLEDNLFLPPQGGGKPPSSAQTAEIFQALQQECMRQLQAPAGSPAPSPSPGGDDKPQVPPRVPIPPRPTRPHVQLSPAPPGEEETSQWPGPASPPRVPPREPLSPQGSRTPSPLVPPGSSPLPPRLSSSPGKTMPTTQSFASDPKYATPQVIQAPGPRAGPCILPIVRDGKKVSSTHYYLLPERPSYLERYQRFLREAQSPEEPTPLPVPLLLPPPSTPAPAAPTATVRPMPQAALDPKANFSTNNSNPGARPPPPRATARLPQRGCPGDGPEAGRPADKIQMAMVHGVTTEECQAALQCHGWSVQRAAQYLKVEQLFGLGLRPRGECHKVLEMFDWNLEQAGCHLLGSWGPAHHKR
Sequence of CYP3A4 (P08684 whole entry): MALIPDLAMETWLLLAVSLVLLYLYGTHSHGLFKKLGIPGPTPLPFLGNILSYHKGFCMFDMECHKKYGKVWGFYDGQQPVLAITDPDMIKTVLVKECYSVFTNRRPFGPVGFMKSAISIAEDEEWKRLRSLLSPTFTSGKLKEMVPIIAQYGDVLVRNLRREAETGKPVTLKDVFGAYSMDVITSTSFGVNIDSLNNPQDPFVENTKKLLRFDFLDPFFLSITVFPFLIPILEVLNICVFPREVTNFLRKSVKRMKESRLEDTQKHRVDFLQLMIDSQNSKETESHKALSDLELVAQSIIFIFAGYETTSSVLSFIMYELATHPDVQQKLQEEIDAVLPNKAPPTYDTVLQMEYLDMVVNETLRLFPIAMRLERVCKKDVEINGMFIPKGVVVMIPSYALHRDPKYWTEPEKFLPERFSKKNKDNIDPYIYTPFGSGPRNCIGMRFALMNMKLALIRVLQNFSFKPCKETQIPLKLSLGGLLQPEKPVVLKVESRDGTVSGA
Sequence of CYP2D6 (P10635 whole entry): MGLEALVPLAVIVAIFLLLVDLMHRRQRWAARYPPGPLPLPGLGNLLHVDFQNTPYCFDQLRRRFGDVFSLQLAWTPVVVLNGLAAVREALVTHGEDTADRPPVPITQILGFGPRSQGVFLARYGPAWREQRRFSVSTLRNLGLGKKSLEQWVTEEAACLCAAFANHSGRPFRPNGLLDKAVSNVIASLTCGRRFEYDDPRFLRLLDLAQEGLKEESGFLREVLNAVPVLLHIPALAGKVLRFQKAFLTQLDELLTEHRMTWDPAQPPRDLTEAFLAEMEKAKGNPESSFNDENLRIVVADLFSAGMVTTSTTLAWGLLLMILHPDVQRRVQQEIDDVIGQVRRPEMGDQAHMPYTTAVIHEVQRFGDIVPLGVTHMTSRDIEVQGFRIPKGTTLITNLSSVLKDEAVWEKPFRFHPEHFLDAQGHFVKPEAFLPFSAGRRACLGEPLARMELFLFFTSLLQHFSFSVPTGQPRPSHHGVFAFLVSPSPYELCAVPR

As usually defined, the IC50 is the concentration that gives 50% inhibition. Low readings indicate inhibition by little substance, high ones a need for much substance. The GI50 is the concentration at which growth is held to half of that of the control. `Cc1ccc(Nc2ncc3c(n2)N(C)C(=O)N(c2cc(NC(=O)c4ccc(CN5CCC(N(C)C)C5)c(C(F)(F)F)c4)ccc2C)C3)cn1` (configuration not stated) came in with a half-maximal inhibitory concentration (IC50) against Activated CDC42 kinase 1 of 6 nM. The figures for the activity at 10 µM at CYP2C9, on CYP2D6 and at CYP3A4 were 55.1%, 4.9% and 21.6%, respectively. The remaining at 0.5 h, 1 µM in series [1] was determined as 43.1%; in series [3], 76.5%. In addition, the figures for the GI50 in the series with OCI-AML-3 [2] and in the series listed under Mus musculus were 37 nM and 23 nM, respectively. In the series on OCI-AML-3 [4], the “growth inhibition (GI)” value was “Active”. For the same molecule, in series [5], the “reduction in P70S6K1 phosphorylation (active/inactive)” value (“reduction … (active/inactive)” for short) is “Active”. In addition, the “reduction in JNK phosphorylation (qualitative call)” value (from here on “reduction in JNK phosphorylation”) in series [6] was “Active”. Also, the 50% growth inhibitory concentration (GI50) at 72 h in series [7] amounted to 636 nM. Besides, in [8], the inhibition result was “Active”. The “reduction in p38 phosphorylation (qualitative call)” value (shortened to “reduction in p38 phosphorylation”) in series [9] was “Active”.
As to `CCN1CCN(C(=O)c2ccc(Nc3ncc4c(n3)N(C)C(=O)N(c3cc(NC(=O)c5cccc(C(F)(F)F)c5)ccc3C)C4)cn2)CC1`, at Activated CDC42 kinase 1, the midpoint of inhibition, the IC50, lay at 13 nM. Besides, the activity at 10 µM at CYP2C9 turned out to be 29%; at CYP2D6, 32.8%; on CYP3A4, 94.2%. Besides, the remaining at 0.5 h, 1 µM in series [1] came to 23.3%; in series [3] it was 38.3%. For the same molecule, the GI50 in the series on OCI-AML-3 [2] worked out at 122 nM; in the series filed under Mus musculus, 107 nM. For the same molecule, the “reduction … (active/inactive)” value in series [5] is “Active”. Further, in series [6], the “reduction in JNK phosphorylation” value was “Active”. Besides, the GI50 at 72 h in [7] came out at 728 nM. Also, the inhibition entry in [8] is “Active”. The “growth inhibition (GI)” value in the series with OCI-AML-3 [10] was “Active”. In addition, the “reduction in p38 phosphorylation” value in [9] was “Active”.
On Activated CDC42 kinase 1, `Cc1cc(Nc2ncc3c(n2)N(C)C(=O)N(c2cc(NC(=O)c4cccc(C(F)(F)F)c4)ccc2C)C3)n(C)n1` gave an IC50 of 9 nM. The activity at 10 µM at CYP2C9 was 38.3%; at CYP2D6, 72%; at CYP3A4 it was more than 100%. Further, the remaining at 0.5 h, 1 µM in series [1] is 69.9%; in series [3], 82.3%. Besides, the values for the GI50 in the series on OCI-AML-3 [2] and in the series filed under Mus musculus were 208 nM and 129 nM, respectively. Besides, the “reduction … (active/inactive)” value in [5] was “Active”. Also, the “reduction in JNK phosphorylation” value in series [6] is “Active”. In series [7], the GI50 at 72 h turned out to be 2060 nM. The inhibition result in [8] was “Active”. Further, in the series with OCI-AML-3 [10], the “growth inhibition (GI)” value was “Active”. Moreover, the “reduction in p38 phosphorylation” value in [9] is “Active”.
On Activated CDC42 kinase 1, `Cc1ccc(NC(=O)c2cccc(C(F)(F)F)c2)cc1N1Cc2cnc(N)nc2N(C)C1=O` displayed a half-inhibitory concentration (IC50) of 18 nM. Besides, the activity at 10 µM was 68.1% on CYP2C9, 82.2% at CYP2D6 and more than 100% at CYP3A4. In addition, the remaining at 0.5 h, 1 µM in [1] came to 67.9%; in series [3], 81.3%. Besides, the figures for the GI50 in the series with OCI-AML-3 [2] and in the series listed under Mus musculus were 466 nM and 223 nM, respectively. Besides, the “growth inhibition (GI)” value in the series on OCI-AML-3 [4] is “Active”. Moreover, the “reduction … (active/inactive)” value in series [5] was “Active”. Also, in series [6], the “reduction in JNK phosphorylation” value was “Active”. Moreover, in [7], the GI50 at 72 h is 2110 nM. Further, the inhibition entry in series [8] is “Active”. For the same molecule, the “reduction in p38 phosphorylation” value in series [9] is “Active”.
For the molecule `CC(=O)N1CCN(c2ccc(Nc3ncc4c(n3)N(C)C(=O)N(c3cc(NC(=O)c5cccc(C(F)(F)F)c5)ccc3C)C4)cn2)CC1`, 8 nM corresponded to half-maximal inhibition on Activated CDC42 kinase 1 (IC50). Moreover, the activity at 10 µM stood at 15.6% at CYP2C9, 83.1% at CYP2D6 and 88.5% at CYP3A4. The remaining at 0.5 h, 1 µM in series [1] was found to be 38%; in [3], 75.4%. In addition, the concentration for 50% growth inhibition (GI50) in the series with OCI-AML-3 [2] was found to be 179 nM; in the series filed under Mus musculus, 59 nM. Also, the “growth inhibition (GI)” value in the series with OCI-AML-3 [4] and in the series on OCI-AML-3 [10] was “Active” in each case. The GI50 at 72 h in [7] was 402 nM.

These data come from ChEMBL document CHEMBL4196175, “First SAR Study for Overriding NRAS Mutant Driven Acute Myeloid Leukemia” (J Med Chem, 2018).
